Data published in ChEMBL document CHEMBL1121898, “Potential antiestrogens. Synthesis and evaluation of mammary tumor inhibiting activity of 1,2-dialkyl-1,2-bis(3'-hydroxyphenyl)ethanes” (1981).

Experiments:
[1] = organism: Rattus norvegicus; experiment: Final number of DMBA-induced hormone-dependent mammary carcinoma tumors in rats at 2.25 mg; assay type: functional
In short: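 Sprague-Dawley rats carrying DMBA-induced, hormone-dependent mammary adenocarcinoma, at least one tumor >140 mm², were placed in groups of ten. Compounds were given sc, with doses in mg/kg: a single daily dose Monday to Thursday and a double dose on Friday. Ovariectomy served as a comparator group. New tumors arising during the test were counted.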

[2] = organism: Rattus norvegicus; experiment: Progression of DMBA-induced hormone-dependent mammary carcinoma tumors in rats at 4.5 mg; assay type: functional
[3] = organism: Rattus norvegicus; experiment: Number of DMBA-induced hormone-dependent mammary carcinoma tumors in ovariectomised rats; assay type: functional
In short: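 DMBA-induced, hormone-dependent mammary adenocarcinoma in SD rats, with ovariectomy as the treatment. Rats bearing at least one tumor >140 mm² were placed in groups of ten. Tumors were counted at the start and as new tumors. Responses were scored as complete remission, partial remission (≥50% size reduction), no change or progression, with % change in tumor area and body weight.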

[4] = biological target: T1, Estrogen receptor (Mus musculus) (UniProt O08537+P19785); experiment: Antiestrogenic activity in uterotrophic test in mice at 2.5 ug (experiment 1)
T1 sequence (O08537 whole entry, looked up): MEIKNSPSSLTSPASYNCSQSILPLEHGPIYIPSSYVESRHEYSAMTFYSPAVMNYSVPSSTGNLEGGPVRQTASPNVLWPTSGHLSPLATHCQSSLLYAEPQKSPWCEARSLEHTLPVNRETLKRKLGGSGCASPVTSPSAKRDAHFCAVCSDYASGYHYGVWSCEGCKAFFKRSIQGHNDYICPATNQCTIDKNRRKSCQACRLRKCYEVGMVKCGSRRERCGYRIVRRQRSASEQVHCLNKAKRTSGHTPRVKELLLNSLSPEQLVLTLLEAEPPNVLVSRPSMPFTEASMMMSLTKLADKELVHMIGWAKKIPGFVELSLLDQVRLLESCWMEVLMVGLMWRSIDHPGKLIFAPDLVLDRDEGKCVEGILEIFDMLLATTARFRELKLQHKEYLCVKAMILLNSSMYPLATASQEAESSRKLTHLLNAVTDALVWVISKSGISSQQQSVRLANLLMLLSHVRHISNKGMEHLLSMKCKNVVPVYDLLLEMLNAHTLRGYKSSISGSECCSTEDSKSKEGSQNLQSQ
T1 sequence (P19785 whole entry, looked up): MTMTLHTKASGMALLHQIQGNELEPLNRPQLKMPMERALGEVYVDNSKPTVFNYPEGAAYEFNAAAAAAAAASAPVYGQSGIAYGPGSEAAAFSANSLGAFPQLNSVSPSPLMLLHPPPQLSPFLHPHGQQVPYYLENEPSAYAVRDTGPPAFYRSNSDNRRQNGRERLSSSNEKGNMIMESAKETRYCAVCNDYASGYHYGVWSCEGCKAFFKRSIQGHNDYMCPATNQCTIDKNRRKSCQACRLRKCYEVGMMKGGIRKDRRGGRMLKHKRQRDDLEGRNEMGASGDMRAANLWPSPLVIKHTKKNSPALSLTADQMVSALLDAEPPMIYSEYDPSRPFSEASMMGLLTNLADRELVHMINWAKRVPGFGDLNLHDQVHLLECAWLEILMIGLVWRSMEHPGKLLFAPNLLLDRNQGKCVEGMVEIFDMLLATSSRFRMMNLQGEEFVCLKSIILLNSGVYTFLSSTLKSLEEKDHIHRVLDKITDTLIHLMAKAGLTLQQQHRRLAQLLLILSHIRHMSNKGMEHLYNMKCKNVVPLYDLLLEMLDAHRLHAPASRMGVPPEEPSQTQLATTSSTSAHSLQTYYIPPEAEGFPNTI

[5] = biological target: T1, Estrogen receptor (Mus musculus); experiment: Estrogenic activity in uterotrophic test in mice at 0 ug (experiment 1); assay type: functional
In short: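 Uterine growth stimulation in immature female NMRI mice, 20 days old (14.5 ± 1.2 g), 10 per group. Test compound in 0.1 mL olive oil was given sc daily for 3 days. Uteri were excised 24 h after the final injection and weighed. Effect is reported as mean ± SD.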

[6] = organism: Rattus norvegicus; experiment: Percent change in body weight DMBA-induced hormone-dependent mammary carcinoma tumors in rats at 2 mg for 7 days; assay type: functional
In short: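 Sprague-Dawley rats with DMBA-induced, hormone-dependent mammary adenocarcinoma; animals with at least one tumor over 140 mm² were grouped in tens. Dosed subcutaneously in mg/kg body weight: a single daily dose Monday to Thursday, doubled on Friday. Percent change in body weight was recorded over the test alongside tumor area and remission counts, with untreated controls.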

[7] = organism: Rattus norvegicus; experiment: Complete remission of DMBA-induced hormone-dependent mammary carcinoma tumors in rats at 4 mg; assay type: functional
In short: (§1)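 Female SD rats bearing DMBA-induced, hormone-dependent mammary adenocarcinoma, with at least one tumor >140 mm², were grouped in tens. Dosing was sc per kg body weight: a single dose daily Monday–Thursday and a double dose Friday. Ovariectomy served as the comparison arm. Complete remission was defined as a tumor no longer palpable. Body weight and tumor area changes were also recorded.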

[8] = organism: Rattus norvegicus; experiment: Complete remission of DMBA-induced hormone-dependent mammary carcinoma tumors in rats at 2 mg; assay type: functional; in short: as §1

Row | % inhibition [4] | Effect [5] | SMILES | No. of tumors [1] | Tumors [2] | No. of tumors [3] | Change [6] | Tumors [7] | Tumors [8]
1 | – | – | CCCC(c1cccc(O)c1)C(CCC)c1cccc(O)c1 (stereo not drawn) | 17 | 36% | 2 | – | – | –
2 | 27% | 10.7 | CCC(c1cccc(O)c1)C(CC)c1cccc(O)c1 (stereo in doubt; 20) | – | – | – | -1.5% | 46% | 19%
